{
  "source": "ChEMBL document CHEMBL3286116",
  "about": "“Synthesis, biological evaluation and structure-activity correlation study of a series of imidazol-based compounds as Candida albicans inhibitors” (Eur J Med Chem, 2014)",
  "assay_type_in_all_cases": "functional",
  "key": {"Candida parapsilosis [1]": {"tested_on": "Candida parapsilosis", "experiment": "Antifungal activity against Candida parapsilosis DSM 11224 after 48 hrs by CLSI broth microdilution method", "details": "Lodderomyces parapsilosis, DSM 11224, 48 h", "how_it_was_run": "(§1)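 Yeast CLSI broth microdilution (M27-A3). Compounds dissolved in DMSO at 100× the top test concentration, then diluted as serial two-fold dilutions in RPMI 1640 to final 0.125–64. Inoculum was 1.0–1.5 × 10^3 cells mL−1, incubated at 35 °C and read for growth at 48 h. MIC is the lowest concentration giving ≥50% growth inhibition versus growth control. Reported as the median of five replicates and as the geometric mean.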"}, "[2]": {"tested_on": "Trichophyton mentagrophytes", "experiment": "Antifungal activity against Trichophyton mentagrophytes DSM 4870 after 72 hrs by CLSI broth microdilution method", "details": "DSM 4870, 72 h", "how_it_was_run": "(§2)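 Dermatophytes tested by CLSI broth microdilution for filamentous fungi (M38-A2). Serial two-fold dilutions of DMSO-dissolved compound in RPMI 1640, final 0.125–64. Inoculum was 0.4–5 × 10^4 CFU mL−1, incubated at 35 °C and read at 72 h. MIC80 is the lowest concentration giving ≥80% growth inhibition versus growth control. Median of five replicates, plus geometric mean.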"}, "Pichia kudriavzevii [3]": {"tested_on": "Pichia kudriavzevii", "experiment": "Antifungal activity against Candida krusei PMC 0613 after 48 hrs by CLSI broth microdilution method", "details": "PMC 0613, 48 h", "how_it_was_run": "as §1"}, "Nannizzia gypsea [4]": {"tested_on": "Nannizzia gypsea", "experiment": "Antifungal activity against Microsporum gypseum DSM 3824 after 72 hrs by CLSI broth microdilution method", "details": "DSM 3824, 72 h", "how_it_was_run": "as §2"}, "[5]": {"tested_on": "Trichophyton mentagrophytes", "experiment": "Antifungal activity against Trichophyton mentagrophytes PMC 6509 after 72 hrs by CLSI broth microdilution method", "details": "PMC 6509, 72 h", "how_it_was_run": "as §2"}, "Cryptococcus neoformans [6]": {"tested_on": "Cryptococcus neoformans", "experiment": "Antifungal activity against Cryptococcus neoformans PMC 2123 after 72 hrs by CLSI broth microdilution method", "details": "PMC 2123, 72 h", "how_it_was_run": "(§3)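 Cryptococcus neoformans tested by CLSI broth microdilution in RPMI 1640, with serial two-fold dilutions from DMSO stocks at 100× the top concentration, final 0.125–64. Inoculum was 1.0–1.5 × 10^3 cells mL−1 at 35 °C, with growth read at 72 h. MIC is the lowest concentration with ≥50% growth inhibition versus control. Median of five replicates, plus geometric mean.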"}, "Cryptococcus neoformans [7]": {"tested_on": "Cryptococcus neoformans", "experiment": "Antifungal activity against Cryptococcus neoformans PMC 2111 after 72 hrs by CLSI broth microdilution method", "details": "PMC 2111, 72 h", "how_it_was_run": "as §3"}, "Candida parapsilosis [8]": {"tested_on": "Candida parapsilosis", "experiment": "Antifungal activity against Candida parapsilosis ATCC 22019 after 48 hrs by CLSI broth microdilution method", "details": "Lodderomyces parapsilosis, ATCC 22019, 48 h", "how_it_was_run": "as §1"}, "Cryptococcus neoformans [9]": {"tested_on": "Cryptococcus neoformans", "experiment": "Antifungal activity against Cryptococcus neoformans DSM 11959 after 72 hrs by CLSI broth microdilution method", "details": "DSM 11959, 72 h", "how_it_was_run": "as §3"}, "Cryptococcus neoformans [10]": {"tested_on": "Cryptococcus neoformans", "experiment": "Antifungal activity against Cryptococcus neoformans PMC 2115 after 72 hrs by CLSI broth microdilution method", "details": "PMC 2115, 72 h", "how_it_was_run": "as §3"}, "Nannizzia gypsea [11]": {"tested_on": "Nannizzia gypsea", "experiment": "Antifungal activity against Microsporum gypseum PMC 7331 after 72 hrs by CLSI broth microdilution method", "details": "PMC 7331, 72 h", "how_it_was_run": "as §2"}, "Candida albicans [12]": {"tested_on": "Candida albicans", "experiment": "Antifungal activity against Candida albicans ATCC 90028 after 48 hrs by CLSI broth microdilution method", "details": "ATCC 90028, 48 h", "how_it_was_run": "as §1"}, "Candida albicans [13]": {"tested_on": "Candida albicans", "experiment": "Antifungal activity against Candida albicans ATCC 76615 after 48 hrs by CLSI broth microdilution method", "details": "ATCC 76615, 48 h", "how_it_was_run": "as §1"}, "Candida tropicalis [14]": {"tested_on": "Candida tropicalis", "experiment": "Antifungal activity against Candida tropicalis PMC 0910 after 48 hrs by CLSI broth microdilution method", "details": "PMC 0910, 48 h", "how_it_was_run": "as §1"}, "[15]": {"tested_on": "Trichophyton mentagrophytes", "experiment": "Antifungal activity against Trichophyton mentagrophytes PMC 6531 after 72 hrs by CLSI broth microdilution method", "details": "PMC 6531, 72 h", "how_it_was_run": "as §2"}, "[16]": {"tested_on": "Trichophyton mentagrophytes", "experiment": "Antifungal activity against Trichophyton mentagrophytes PMC 6552 after 72 hrs by CLSI broth microdilution method", "details": "PMC 6552, 72 h", "how_it_was_run": "as §2"}, "Cryptococcus neoformans [17]": {"tested_on": "Cryptococcus neoformans", "experiment": "Antifungal activity against Cryptococcus neoformans PMC 2103 after 72 hrs by CLSI broth microdilution method", "details": "PMC 2103, 72 h", "how_it_was_run": "as §3"}, "Cryptococcus neoformans [18]": {"tested_on": "Cryptococcus neoformans", "experiment": "Antifungal activity against Cryptococcus neoformans PMC 2102 after 72 hrs by CLSI broth microdilution method", "details": "PMC 2102, 72 h", "how_it_was_run": "as §3"}, "Candida albicans [19]": {"tested_on": "Candida albicans", "experiment": "Antifungal activity against Candida albicans ATCC 3153 after 48 hrs by CLSI broth microdilution method", "details": "ATCC 3153, 48 h", "how_it_was_run": "as §1"}, "Nakaseomyces glabratus [20]": {"tested_on": "Nakaseomyces glabratus", "experiment": "Antifungal activity against Candida glabrata PMC 0807 after 48 hrs by CLSI broth microdilution method", "details": "PMC 0807, 48 h", "how_it_was_run": "as §1"}, "Pichia kudriavzevii [21]": {"tested_on": "Pichia kudriavzevii", "experiment": "Antifungal activity against Candida krusei DSM 6128 after 48 hrs by CLSI broth microdilution method", "details": "DSM 6128, 48 h", "how_it_was_run": "as §1"}, "[22]": {"tested_on": "Trichophyton mentagrophytes", "experiment": "Antifungal activity against Trichophyton mentagrophytes PMC 6515 after 72 hrs by CLSI broth microdilution method", "details": "PMC 6515, 72 h", "how_it_was_run": "as §2"}, "Candida albicans [23]": {"tested_on": "Candida albicans", "experiment": "Antifungal activity against Candida albicans ATCC 10261 after 48 hrs by CLSI broth microdilution method", "details": "ATCC 10261, 48 h", "how_it_was_run": "as §1"}, "Candida tropicalis [24]": {"tested_on": "Candida tropicalis", "experiment": "Antifungal activity against Candida tropicalis DSM 11953 after 48 hrs by CLSI broth microdilution method", "details": "DSM 11953, 48 h", "how_it_was_run": "as §1"}, "Candida albicans [25]": {"tested_on": "Candida albicans", "experiment": "Antifungal activity against Candida albicans ATCC 10231 after 48 hrs by CLSI broth microdilution method", "details": "ATCC 10231, 48 h", "how_it_was_run": "as §1"}, "Candida albicans [26]": {"tested_on": "Candida albicans", "experiment": "Antifungal activity against Candida albicans PMC 1011 after 48 hrs by CLSI broth microdilution method", "details": "PMC 1011, 48 h", "how_it_was_run": "as §1"}, "Nannizzia gypsea [27]": {"tested_on": "Nannizzia gypsea", "experiment": "Antifungal activity against Microsporum gypseum PMC 7303 after 72 hrs by CLSI broth microdilution method", "details": "PMC 7303, 72 h", "how_it_was_run": "as §2"}, "[28]": {"tested_on": "Trichophyton mentagrophytes", "experiment": "Antifungal activity against Trichophyton mentagrophytes PMC 6503 after 72 hrs by CLSI broth microdilution method", "details": "PMC 6503, 72 h", "how_it_was_run": "as §2"}, "Cryptococcus neoformans [29]": {"tested_on": "Cryptococcus neoformans", "experiment": "Antifungal activity against Cryptococcus neoformans PMC 2136 after 72 hrs by CLSI broth microdilution method", "details": "PMC 2136, 72 h", "how_it_was_run": "as §3"}, "Candida albicans [30]": {"tested_on": "Candida albicans", "experiment": "Antifungal activity against Candida albicans ATCC 20891 after 48 hrs by CLSI broth microdilution method", "details": "ATCC 20891, 48 h", "how_it_was_run": "as §1"}, "Candida albicans [31]": {"tested_on": "Candida albicans", "experiment": "Antifungal activity against Candida albicans ATCC 24433 after 48 hrs by CLSI broth microdilution method", "details": "ATCC 24433, 48 h", "how_it_was_run": "as §1"}, "Nakaseomyces glabratus [32]": {"tested_on": "Nakaseomyces glabratus", "experiment": "Antifungal activity against Candida glabrata PMC 0805 after 48 hrs by CLSI broth microdilution method", "details": "PMC 0805, 48 h", "how_it_was_run": "as §1"}, "Cryptococcus neoformans [33]": {"tested_on": "Cryptococcus neoformans", "experiment": "Antifungal activity against Cryptococcus neoformans PMC 2107 after 72 hrs by CLSI broth microdilution method", "details": "PMC 2107, 72 h", "how_it_was_run": "as §3"}},
  "data": [
    {"smiles": "O=C(Nc1ccc(N2CCN(c3ccc(Cl)cc3)CC2)cc1)O[C@H](Cn1ccnc1)c1ccc(F)cc1", "values": [
      {"measurement": "MIC50", "setting": "Candida parapsilosis [1]", "value": 2, "unit": "µg/mL"},
      {"measurement": "MIC80", "setting": "[2]", "value": 128, "unit": "µg/mL"},
      {"measurement": "MIC50", "setting": "Pichia kudriavzevii [3]", "value": 1, "unit": "µg/mL"},
      {"measurement": "MIC80", "setting": "Nannizzia gypsea [4]", "value": 128, "unit": "µg/mL"},
      {"measurement": "MIC80", "setting": "[5]", "value": 128, "unit": "µg/mL"},
      {"measurement": "MIC50", "setting": "Cryptococcus neoformans [6]", "value": 2, "unit": "µg/mL"},
      {"measurement": "MIC50", "setting": "Cryptococcus neoformans [7]", "value": 1, "unit": "µg/mL"},
      {"measurement": "MIC50", "setting": "Candida parapsilosis [8]", "value": 4, "unit": "µg/mL"},
      {"measurement": "MIC50", "setting": "Cryptococcus neoformans [9]", "value": 1, "unit": "µg/mL"},
      {"measurement": "MIC50", "setting": "Cryptococcus neoformans [10]", "value": 2, "unit": "µg/mL"},
      {"measurement": "MIC80", "setting": "Nannizzia gypsea [11]", "value": 128, "unit": "µg/mL"},
      {"measurement": "MIC50", "setting": "Candida albicans [12]", "value": 32, "unit": "µg/mL"},
      {"measurement": "MIC50", "setting": "Candida albicans [13]", "value": 32, "unit": "µg/mL"},
      {"measurement": "MIC50", "setting": "Candida tropicalis [14]", "value": 32, "unit": "µg/mL"},
      {"measurement": "MIC80", "setting": "[15]", "value": 128, "unit": "µg/mL"},
      {"measurement": "MIC80", "setting": "[16]", "value": 128, "unit": "µg/mL"},
      {"measurement": "MIC50", "setting": "Cryptococcus neoformans [17]", "value": 1, "unit": "µg/mL"},
      {"measurement": "MIC50", "setting": "Cryptococcus neoformans [18]", "value": 2, "unit": "µg/mL"},
      {"measurement": "MIC50", "setting": "Candida albicans [19]", "value": 64, "unit": "µg/mL"},
      {"measurement": "MIC50", "setting": "Nakaseomyces glabratus [20]", "value": 4, "unit": "µg/mL"},
      {"measurement": "MIC50", "setting": "Pichia kudriavzevii [21]", "value": 2, "unit": "µg/mL"},
      {"measurement": "MIC80", "setting": "[22]", "value": 128, "unit": "µg/mL"},
      {"measurement": "MIC50", "setting": "Candida albicans [23]", "value": 64, "unit": "µg/mL"},
      {"measurement": "MIC50", "setting": "Candida tropicalis [24]", "value": 16, "unit": "µg/mL"},
      {"measurement": "MIC50", "setting": "Candida albicans [25]", "value": 32, "unit": "µg/mL"},
      {"measurement": "MIC50", "setting": "Candida albicans [26]", "value": 32, "unit": "µg/mL"},
      {"measurement": "MIC80", "setting": "Nannizzia gypsea [27]", "value": 64, "unit": "µg/mL"},
      {"measurement": "MIC80", "setting": "[28]", "value": 128, "unit": "µg/mL"},
      {"measurement": "MIC50", "setting": "Cryptococcus neoformans [29]", "value": 2, "unit": "µg/mL"},
      {"measurement": "MIC50", "setting": "Candida albicans [30]", "value": 32, "unit": "µg/mL"},
      {"measurement": "MIC50", "setting": "Candida albicans [31]", "value": 64, "unit": "µg/mL"},
      {"measurement": "MIC50", "setting": "Nakaseomyces glabratus [32]", "value": 2, "unit": "µg/mL"},
      {"measurement": "MIC50", "setting": "Cryptococcus neoformans [33]", "value": 1, "unit": "µg/mL"}
    ]}
  ]
}
